Measured values pooled from the literature.
Protocols differ between the studies behind these lines.
Target: Insulin-like growth factor 1 receptor (IGF1R, Homo sapiens, UniProt P08069)

COc1ncccc1-c1cnn2ccc(N3CCN(C(=O)OC(C)C)CC3)nc12 — remaining binding (binding, competition with immobilised ligand; 1 µM): 100%
C#Cc1n[nH]c2c(-c3cn([C@@H](C)c4ccccn4)c(=O)[nH]c3=O)cc(F)cc12 — inhibition (enzyme activity, inhibitor; 0.1 µM): 8.7%
Cn1cc(-c2cccc(N3CCc4c(sc5c4CC(C)(C)C5)C3=O)c2CO)cc(Nc2ccncn2)c1=O — inhibition (enzyme activity, inhibitor; 1 µM): 3%
Cc1nn(C)cc1-c1nc2c(N3CCN(Cc4ccc(Cl)cc4)CC3)c(Cl)cnc2[nH]1 — remaining binding (binding, competition with immobilised ligand; 1 µM): 100%
O=c1[nH]c2ccccc2n1C1CCN(Cc2ccc(-c3[nH]c4cc5ncnc5cc4nc3-c3ccccc3)cc2)CC1 — remaining signal (cell-free assay; 0.5 µM): 91.2%
C#Cc1n[nH]c2c(-c3cn([C@@H](C)c4ccccc4)c(=O)[nH]c3=O)cc(F)cc12 — inhibition (enzyme activity, inhibitor; 0.1 µM): 7.8%
Nc1ncc(-c2nc(N3CCOCC3)nc(N3CCOCC3)n2)c(C(F)F)n1 — remaining binding (cell-free assay, competition with immobilised ligand; 10 µM): 78%
Cn1cc(-c2cc(F)cc(N3CCn4c(cc5c4CCCC5)C3=O)c2CO)cc(Nc2ccc(N3CCN(C4COC4)CC3)cn2)c1=O — inhibition (enzyme activity, inhibitor; 0.1 µM): 4%
CC(C)(C)c1cc(C=C(C#N)C#N)cc(Br)c1O — remaining activity (enzyme activity, inhibitor; 0.5 µM): 96.6%
Cn1cncc1[C@](O)(COc1ccc(C#N)cc1-c1ccc(OC(F)(F)F)cc1)c1ccc(C#N)cc1 — remaining binding (cell-free assay, competition with immobilised ligand; 1 µM): 92%
